Results on 73 molecules are retold here after ChEMBL document CHEMBL4513216, “Probing the Open Global Health Chemical Diversity Library for Multistage-Active Starting Points for Next-Generation Antimalarials” (ACS Infect Dis, 2020).

A short description of this series: Toxicity liver stage against HepG2, at 10uM. The format is cell-based. Also noted: test concentration 10 uM, cell line HepG2-A16-CD81EGFP. The note with it: human, HepG2-A16-CD81EGFP cells; read-out: INHIBITION
Put shortly: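 Uninfected HepG2-A16-CD81EGFP cells, 3 × 10^3 per well, 1536-well, plated on prespotted compound at 10 μM final, parasite-free screening media added to match infected plates; puromycin 10 μM positive, DMSO 0.5% negative; run in parallel with 48 h PbLuc assay at 37 °C, 5% CO2; viability by CellTiter-Glo luminescence, normalized to controls.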
Consider `COc1cccc(NC(=O)c2nc3ccccc3n(C)c2=O)c1`, for which the cytotoxicity at 10 µM worked out at 4.47%. With `COc1cc(CC(O)CC#N)c(OC)c2c1OCO2` (stereo not drawn) the figure was -6.32%. For the molecule `CC1CCc2nc(O)c(C(=O)NCc3cccc(F)c3)cc2C1` (stereo not drawn), the cytotoxicity at 10 µM is 3.43%. For the molecule `CSCCC(C)NC(=O)c1cccc(-c2n[nH]c(C)n2)c1` (stereo not drawn), the cytotoxicity at 10 µM is 1.31%. With `CN(C)c1cc(C(F)(F)F)nc(N2CCCC2c2ccccn2)n1` (stereo not drawn) the figure was 5.36%; with `CCN(CC(=O)NC(C)C)C(=O)c1csc(Cc2ccccc2)n1`, -5.43%; with `COc1ccccc1C(NC(=O)CN(C)C(C)C)c1noc(C)n1` (stereo not drawn), -3.21%. Then `Cc1cnn(CC(C)NCC(=O)Nc2ccc(Cl)cn2)c1` (stereo not drawn), with 6.05%.

Take `COc1ccc(CN2CCN(Cc3nccn3C)C(C)C2)cc1F` (stereo not drawn): the cytotoxicity at 10 µM turned out to be 2.42%. With `O=C(c1ccc(NCc2cccc(F)c2)cc1)N1CCC(CO)CC1` the figure was 6.21%; with `CC(=O)c1cc(C(=O)N2CCN(C)Cc3ccccc32)n(C)c1`, 7.85%; with `CN(C)C1CCCN(C(=O)NCCC(C)(C)C)C1` (stereo not drawn), -0.317%.

With `Cc1[nH]ccc1C(=O)NC1CCC(N2C(=O)CCC2=O)CC1` (stereo not drawn), the cytotoxicity at 10 µM is -3.81%. Then `NC(=O)CN1CCC(NC2CSCCc3ccccc32)CC1` (stereo not drawn), with -3.21%; and `CCc1ccc(C2COCCN2C(=O)NCc2cccc(C#N)c2)o1` (stereo not drawn), with -0.838%; and `O=C(CCc1ccccc1Br)NCC(=O)NCc1ccccc1`, with 0.988%. Then `CCCn1nc2c(cc1=O)CN(CC(=O)Nc1cc(C)no1)CC2`, with -4.59%; and `CCCNC(=O)COc1ccc(-c2ccccc2)nc1`, with 6.16%; and `O=C(NCCc1cccs1)NC1CCN(c2ncccn2)CC1`, with -141%. Then `COCCn1ccc(NC(=O)Nc2ccc(C)cc2)n1`, with 2.19%. Consider `O=C(c1ccc(=O)[nH]n1)N1CCCC1CCc1ccccc1` (stereo not drawn), for which the cytotoxicity at 10 µM is 8.89%. On to `CCOc1ccc(N2CCC(C(O)c3ccccc3)CC2)nn1` (stereo not drawn), for which the cytotoxicity at 10 µM was -2.2%. With `Cc1cc(C(=O)Nc2cccn(Cc3ccccc3)c2=O)no1` the figure was -1.55%; with `CCc1nc(COc2ccc(N(C)C(C)=O)cc2)no1`, -0.408%.

In the case of `COCCNC(=O)c1nn(-c2cccc(C(C)C)c2)cc1O`, the cytotoxicity at 10 µM is -2.35%. For `CN(C)C(=O)CN1CCCc2c(F)cc(Br)cc21`, the cytotoxicity at 10 µM is -0.682%.

Regarding `O=C(CSc1nnc[nH]1)NCc1cccs1`, the cytotoxicity at 10 µM was 0.284%. Then `COc1ccc(Br)cc1CCC(=O)N1CCC(O)CC1`, with -1.96%; and `Cc1noc(C)c1CCc1nc(C2CCOC2)no1` (stereo not drawn), with -4%.

On to `CSCCC(NC(N)=O)C(=O)N1CCC(Cc2ccccc2)CC1` (stereo not drawn), for which the cytotoxicity at 10 µM was determined as 1.28%. Then `CN(CCn1cccn1)S(=O)(=O)c1cccc(F)c1C#N`, with 3.41%. Then `O=C1CCC2(CCCN(C(=O)c3ncc[nH]3)C2)CN1CCc1c[nH]cn1` (stereo not drawn), with -2.47%.

Consider `CC(C)=CCCC(C)CN1CCC(n2cc(C(C)(C)O)nn2)CC1` (stereo not drawn), for which the cytotoxicity at 10 µM is -2.27%.

In the case of `COc1cc(N[C@@H](Cc2ccccc2)C(N)=O)ncn1`, the cytotoxicity at 10 µM turned out to be 10.1%. For `O=C(C1CCCC1)N1CCN(Cc2ccncc2)[C@@H]2CS(=O)(=O)C[C@@H]21`, the cytotoxicity at 10 µM is -1.79%. Then `Cc1ccc(S(=O)(=O)NCC2CNCCOC2)cc1Cl` (stereo not drawn), with 0.858%; and `COc1ccccc1[C@@H]1CN(C(=O)Cc2csc(C)n2)C[C@H]1C(=O)O`, with -8.25%; and `Cc1cc(C2CCC2)nc(NCCC23CCCN2CCC3)n1`, with 0.414%. Then `CCN(CCO)C(=O)C1CCC(=O)N(Cc2cccc(OC)c2)C1` (stereo not drawn), with -9.49%; and `CCc1cnc(NCC(c2cccnc2)N2CCOCC2)nc1` (stereo not drawn), with 9.6%. With `O=C(Nc1ccccc1OCCc1ccccn1)N1CCOCC1`, the cytotoxicity at 10 µM is 3.18%. Then `COc1ccccc1OCCCN1C(=O)CCNC1=O`, with -3.7%; and `O=C(c1cnc(COc2ccccc2)nc1O)N1CCC(F)(F)CC1`, with -3.11%. With `COCC(c1ccccn1)N(C)C(=O)c1cc(-c2ccccc2O)n[nH]1` (stereo not drawn) the figure was -1.84%. Then `CCn1c(N)nc2cc(C(=O)NCCNc3ncccc3C)cnc21`, with -5.98%; and `CN(C)C(=O)CN1CCN(c2ncccn2)[C@@H]2CS(=O)(=O)C[C@@H]21`, with -3.01%.

As for `CCOCCNc1nc(-c2ccncc2)nc2c1CCNCC2`, the cytotoxicity at 10 µM was -136%. Take `CCC1=NOC(CNCc2cnc(-c3ccccc3C)s2)C1` (stereo not drawn): the cytotoxicity at 10 µM was -5.92%.

For the molecule `CCc1ccc2nc(C)cc(C(=O)NC3CCCCNC3=O)c2c1` (stereo not drawn), the cytotoxicity at 10 µM is -8.48%.

Consider `CN(Cc1cnc(N)nc1)C(=O)C1CC(=O)N(Cc2ccncc2)C1` (stereo not drawn), for which the cytotoxicity at 10 µM came out at 0%.

For `N#Cc1cccnc1N1CCCC(CO)(Cc2cccc(Cl)c2)C1` (stereo not drawn), the cytotoxicity at 10 µM was 6.29%. With `O=C1CCC2(CCN(Cc3cscn3)CC2)CN1CCCO` the figure was -5.26%; with `C[C@@H]1CN(Cc2ccc(C(F)(F)F)cc2F)CC[C@]1(C)O`, 4.54%; with `CN(Cc1nccn1C)c1ccc(-c2nccn2C)nn1`, -6.45%.

With `COc1cccc2c1OCC(CNC(=O)CN(C)C1CCCC1)C2` (stereo not drawn), the cytotoxicity at 10 µM is -147%.

Take `CNc1ncc(CN(C)C(=O)[C@@]23CNC[C@@H]2CN(C2CCCC2)C3)cn1`: the cytotoxicity at 10 µM was found to be 0.153%. As to `COc1ccc2c(c1)OCC(Cc1ccc(N)cn1)C2` (stereo not drawn), the cytotoxicity at 10 µM is -1.91%. In the case of `CN(C)C[C@@H]1CN(C2CCN(c3ccc(Cl)cc3)CC2)C[C@@H]1CO`, the cytotoxicity at 10 µM is -9.14%. `Cc1ccc([C@H]2CN(C(=O)CC3CCC3)C[C@@H]2N)o1`: the cytotoxicity at 10 µM was 5.89%. `O=S1(=O)C[C@@H]2[C@H](C1)N(S(=O)(=O)N1CCCC1)CCN2Cc1ccccc1`: the cytotoxicity at 10 µM is -2.59%.

Take `c1csc(N2CCN(Cc3cc4n(n3)CCNC4)CC2)n1`: the cytotoxicity at 10 µM was -3.59%. With `O=C(COCc1ccccc1)N1CCC(OCc2cccnc2)CC1` the figure was 4.41%; with `O=C(c1ccsc1)N1CCC(Nc2cccnn2)CC1`, -7.58%.

Consider `Cc1ncsc1C(=O)NCCNC(=O)Cc1cccc(F)c1`, for which the cytotoxicity at 10 µM was -0.0716%. Then `Cc1nc(C2CCCN2C(=O)CCn2cncn2)no1` (stereo not drawn), with -17.8%; and `Cc1cnn(CC2CN(CC(=O)N(C)Cc3ccsc3)CCO2)c1` (stereo not drawn), with -10.6%.

In the case of `CC(Cn1cccn1)NC(=O)NCc1ccc(C(N)=O)cc1` (stereo not drawn), the cytotoxicity at 10 µM was -3.2%.

For the molecule `CCn1ccnc1CN1CCN(CC(O)c2cccc(F)c2)CC1` (stereo not drawn), the cytotoxicity at 10 µM amounted to 0.272%. For `O=C(c1ccccc1-n1cccn1)N1CCC(Nc2cccnn2)CC1`, the cytotoxicity at 10 µM is -15.9%.

Turning to `CCOc1ncccc1C(=O)N1CCCC(c2nncn2C)C1` (stereo not drawn), the cytotoxicity at 10 µM was -8.47%. Consider `CN(Cc1ccsc1)C(=O)CN1CCCCC1Cn1cccn1` (stereo not drawn), for which the cytotoxicity at 10 µM was -1.07%. With `O=C(NCC1CN(c2ncccn2)Cc2nccn2C1)c1cccnc1` (stereo not drawn) the figure was -143%; with `CNC(=O)C(C)(C)N1CCC[C@H]1C(=O)NCCN1CCCC1`, -2.3%.
